Rows were chosen to be rich in hits. Some 12% of all compounds tested hit in one or more screens of this group.
ROMK primary = human ROMK K+ channel modulation, primary screen | P48048 | B-score at 10 µM | 130,000 tested, 2% active | Tet-inducible ROMK, thallium flux fluorescence; actives lie on both sides;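 active = signal ratio slope over the read window, or its plate-corrected B-score, at least 3 SD from the plate mean, either direction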;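 also: B-score of the F/F0 ratio slope over 7 to 12 s after thallium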
Diaph inh CS = counter-screen for diaphorase-based assays: diaphorase inhibitors and chemical oxidizers; diaphorase resazurin-to-resorufin fluorescence, NADH, 16 min; bacterial (C. kluyveri) enzyme, not human; 190,000 tested, 0.69% active; inhibition, % at 20 µM;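 active = primary screen inhibition at 20 µM above a set limit, cut at about 50% in these data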;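 also: plate controls were DMSO with full reaction for no effect and wells lacking NADH for full effect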
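System: Bacterial diaphorase enzyme (C. kluyveri) | Incubation: 16-min room-temperature incubation before reading | Benchmarks: No-NADH positive control and DMSO neutral control | Measured by: Resorufin fluorescence 544/590 nm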
WT yeast gro inh = growth inhibition of WT yeast, mitochondrial fusion screen; AID 1362; 190,000 tested, 2.1% active; mitochondrial fusion phenotypic screen, WT strain; inhibition, % at 10 µM; in the data active = inhibition above about 58%; tested in S. cerevisiae
Diaph act CS = diaphorase activation or chemical reduction counter-screen | AID 1229 | 190,000 tested, 0.005% active | Diaphorase/resazurin coupled assay, resorufin fluorescence, 16 min; active compounds read high; 1 = vehicle wells, 0 = NADH-free wells | activation factor at 20 µM;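 active = diaphorase activity raised at least twofold by the compound at 20 µM; inactive = activation factor below 2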
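Material: Clostridium kluyveri diaphorase, purified enzyme; Quantity: enzyme 0.07 U/mL final; Medium: HEPES pH 7.4 buffer with MgCl2 and Tween 20; Dosing: single compound dose of 20 µM, 1% DMSO final; Schedule: 16 min reaction at room temperature; Measured by: red resorufin fluorescence at 544/590 nm excitation/emission.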
Lmaj promast = Leishmania major promastigote growth inhibition; AID 1063; inhibition, % at 10 µM; 200,000 tested, 9% active; Leishmania major promastigotes, resazurin fluorescence viability; in the data active = inhibition above about 50%;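 also: promastigotes grown with compound for 44 hours at 28 °C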
KCC2 mod = KCC2 (human) Cl- transport modulation; KCC2 cells, thallium flux FluoZin-2 fluorescence; B-score of Tl+ flux slope (higher = more flux/activation; lower = inhibition) at 10 µM; 190,000 tested, 2.2% active; Q9H2X9;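 active = thallium flux slope and its plate-corrected score both differing from the plate sample mean at a set confidence after two filtering rounds, in either direction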;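 also: slope of fluorescence scaled to starting intensity during 10 to 20 s after thallium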
The depositor's hits bear a star; . = not tested or not shown.

SMILES | ROMK primary | Diaph inh CS | WT yeast gro inh | Diaph act CS | Lmaj promast | KCC2 mod
COc1cc(CN2CC(=O)N(c3ccc(C)cc3)C2=S)cc(OC)c1OC | 0.055 | 11 | -16 | 0.9 | 82* | -0.26
O=C(Nc1cccc(-c2cn3cccnc3n2)c1)c1cccs1 | . | 12 | -9 | 0.9 | 98* | -0.46
CCOC(=O)c1oc2nc(C(C)C)c3c(c2c1N)CC(C)(C)OC3 | . | 68* | -6 | 0.3 | 11 | -0.69
Cc1cccc(C(=O)Oc2ccc(/C=N/NC(=O)c3ccccc3O)cc2)c1 | . | 14 | 16 | 0.9 | 26 | 1
CC(=O)/C(=N\Nc1ccccc1)Sc1cccc2cccnc12 | -0.08 | 17 | 24 | 0.8 | -5 | -2.1
C/C(CCN1CCc2nc(-c3ccccc3)c(-c3ccccc3)cc2C1)=N\O[C@H](C)c1cn([C@H](CO)Cc2ccccc2)nn1 | -2.5 | 12 | 8 | 0.9 | 3 | -0.61
CCCN1CCN(C(=O)Cn2cnc3ccc(S(=O)(=O)N4CCC(C)CC4)cc3c2=O)CC1 | 0.12 | 5 | -5 | 0.9 | 93* | 0.52
O=C(/C=C1\SC(=O)N(CC(=O)Nc2ccc(Cl)cc2)C1=O)Nc1ccc(F)cc1 | 0.31 | -5 | 2 | 1 | 22 | 2.1
CC(C)OC(=O)C(=O)NNc1ccccc1 | 0.86 | 10 | 72* | 0.9 | 42 | 0.08
COc1ccc(C(=O)Nc2ccc(N3CCCCC3)cc2)cc1Br | . | 1 | -2 | 1 | 52* | 0.4
CCCCCCc1cc2cc(C(=O)OCC)c(=O)oc2cc1O | 0.11 | . | . | . | . | -0.27
CCN(CC)S(=O)(=O)c1ccc(/C=C/C(=O)Nc2ccc(F)c(F)c2F)cc1 | . | 5 | -24 | 0.9 | 89* | -1.3
Cc1cc(C)n(-c2ccc(C(=O)Nc3cccc(S(=O)(=O)N4CCCC4)c3)cc2)n1 | -0.18 | 8 | -2 | 0.9 | 29 | -0.28
COc1ccc(C2=CC(=O)OC(C)(c3ccccc3)O2)cc1 (stereo not drawn) | 0.63 | 18 | 26 | 0.8 | -1 | -0.48
O=C(Nc1ccc(O)c2c(=O)cc(-c3ccccc3Cl)oc12)c1ccccc1Cl | -2.2 | 19 | 11 | 0.8 | 45 | 0.23
CC(C)(C)C1CCC(OCC(O)CN2CCN(c3ccccc3)CC2)CC1 (stereo not drawn) | . | 7 | -9 | 0.9 | 91* | -0.2
Cc1ccc(NC(=O)Cc2nc(CSc3nnc(-c4ccc5c(c4)OCO5)o3)cs2)cc1 | . | 8 | 16 | 0.9 | 87* | .
Oc1ccc(C(=S)N2CCCCCC2)cc1 | . | 10 | -18 | 0.9 | -3 | 1.3
C=CCN=c1scc(-c2ccco2)n1/N=C/c1ccc(O)c(O)c1O | . | . | . | . | . | -0.082
Cc1ccc(NCC(=O)Nc2cccc(S(=O)(=O)N(C)C)c2)c(Cl)c1 | -0.23 | 25 | 11 | 0.7 | 75* | -1.2
CN(Cc1ccc(F)cc1)C(=O)COc1ccccc1-c1ccccc1 | . | 25 | 64* | 0.7 | 3 | -1.2
COc1ccc(-c2c[n+]3c(n2-c2ccccc2)CCCCC3)cc1 | . | 8 | -1 | 0.9 | 99* | -0.39
C=CCn1cnc2c(c1=O)c1nc3ccccc3nc1n2/N=C/c1cc(OC)c(OC)c(OC)c1 | 0.66 | 32 | -2 | 0.7 | 100* | -1
CN(C)Cc1ccccc1Sc1ccccc1Br | -0.1 | 9 | 8 | 0.9 | 18 | -0.73
COc1cc(OC)c(OC)cc1/C=C/C(=O)c1ccc(NS(=O)(=O)c2ccc(C)cc2)cc1 | 0.3 | 33 | 4 | 0.7 | 62* | 0.6
SMILES | ROMK primary | Diaph inh CS | WT yeast gro inh | Diaph act CS | Lmaj promast | KCC2 mod
CCOC(=O)c1cc(-c2ccccc2)n(CC(=O)N2CCCC2)c1C | . | 14 | -28 | 0.9 | 5 | 0.095
O=C(c1ccc(F)cc1)N1CCN2C(=O)c3ccccc3C12c1ccc(Cl)cc1 (stereo not drawn) | -0.88 | 16 | 28 | 0.8 | 46 | -0.31
CCN1C(=O)/C(=C2/C=Cc3ccccc3N2C)OC1=S | -0.023 | 0 | -15 | 1 | -4 | .
COc1ccccc1/C=C/C1(C(=O)NC2CCCC2)CC(=O)N1c1ccc(F)cc1 (stereo not drawn) | -2.7 | 19 | -21 | 0.8 | 85* | 0.64
CN=C1CC(SC)=C1c1ccc(C)cc1 | -2.9* | 3 | 2 | 1 | 4 | 0.22
Oc1ccc(NC(=S)N=Nc2c(O)[nH]c3ccccc23)cc1 | 0.63 | 5 | -5 | 1 | 2 | -1.7
Cc1ccc2c(Cl)cc(Cl)c(OCC(=O)NCc3ccco3)c2n1 | 0.59 | 54* | 43 | 0.5 | 2 | .
CNC(=O)c1ccsc1NC(=O)c1ccc(S(=O)(=O)N2CCCc3ccccc32)cc1 | 0.55 | 6 | 52 | 0.9 | 100* | 0.29
O=C(COc1ccccc1C(=O)NCc1ccncc1)Nc1ccc(Br)cc1 | -0.47 | 4 | -1 | 1 | 16 | -0.55
C/C(N)=C(/C#N)C(=O)CSc1nnc(Nc2cccc(C)c2)s1 | . | 11 | -15 | 0.9 | 76* | -0.64
CCCn1c(C)cc(C(=O)COC(=O)c2cc(S(=O)(=O)NCC(C)C)c(Cl)cc2Cl)c1C | 0.24 | 25 | 4 | 0.8 | 25 | -0.45
CCc1ccc(-c2cc(C(=O)NCc3ccccn3)c3ccccc3n2)cc1 | -1.5 | 11 | 15 | 0.9 | 97* | -0.44
OC(COCCC12CC3CC(CC(C3)C1)C2)CN1CCCC1 (stereo not drawn) | -1.3 | -8 | 27 | 1.1 | 91* | 1.1
Cc1cc(C)cc(C(=O)NCC(=O)OCC(=O)NCC(F)(F)F)c1 | 0.38 | 13 | 0 | 0.9 | 8 | -0.78
COc1cccc(C(=O)N2CCN(C3CCC(c4ccccc4)CC3)CC2)c1OC (stereo not drawn) | -1.4 | 22 | -20 | 0.8 | 100* | -0.47
CC(C)N1CCC(N2CCN(Cc3ccc(-c4ccccc4Cl)o3)CC2CCO)CC1 (stereo not drawn) | . | . | 4 | . | 89* | 1.8
CCOC(=O)C1CCC(CNCc2ccccc2C)CC1 (stereo not drawn) | -0.85 | 6 | -22 | 0.9 | 95* | -0.68
COC(=O)N1CCN(c2ccc(Cl)c(Cl)c2)CC1 | . | 14 | 32 | 0.9 | 21 | .
CC1CCCCN1C(=O)CN1CCC(c2nc3ccc(Cl)cc3[nH]2)CC1 (stereo not drawn) | -1.5 | 10 | -3 | 0.9 | 3 | 0.2
Cc1ccc2nc(N(CCCN(C)C)C(=O)CN3C(=O)c4ccccc4C3=O)sc2c1 | -0.31 | 5 | 17 | 0.9 | 8 | 1
CCOC(=O)C1CCCN(C(=O)Nc2c(-c3ccccc3)noc2C)C1 (stereo not drawn) | 0.83 | . | . | . | . | 1
CCOc1ccc(NC(=S)NCC(c2cccnc2)N2CCOCC2)cc1 (stereo not drawn) | -0.25 | 7 | 0 | 0.9 | 26 | 1.1
Cc1cc(Oc2ccc(C#N)cc2)nc(NCc2ccccc2)n1 | . | 21 | -17 | 0.8 | 12 | -0.27

Source: PubChem BioAssay
